Assay results as given in ChEMBL document CHEMBL5058577, “EUbOPEN Chemogenomics Library 2 (Multiplex)” (2022).

Tested on: Fibroblast
Assay: Multiplex assay against human fibroblast
Format: toxicity, cell-based
How it was run: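 Live cells carried four stains from seeding: Hoechst33342, BioTracker Green Microtubule Cytoskeleton Dye, MitoTracker Red and Annexin V Alexa Fluor 680. They were imaged on a CQ1 microscope at 37°C and 5% CO2 after compound addition. Using CellPathfinder machine-learning gating, cells were split into Hoechst high-intensity objects or normal cells, normal cells into healthy, pyknosed or fragmented nuclei, and pyknosed cells into mitotic or apoptotic; tubulin, mitochondrial-mass and membrane-permeability phenotypes are per cents of healthy-nucleus cells.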

[1] = 12 h, 1 µM, compound concentration 1 uM, replicate 1
[2] = 12 h, 1 µM, compound concentration 1 uM, replicate 2
[3] = 12 h, 10 µM, compound concentration 10 uM, replicate 1
[4] = 12 h, 10 µM, compound concentration 10 uM, replicate 2
[5] = 24 h, 1 µM, compound concentration 1 uM, replicate 1
[6] = 24 h, 1 µM, compound concentration 1 uM, replicate 2
[7] = 24 h, 10 µM, compound concentration 10 uM, replicate 1
[8] = 24 h, 10 µM, compound concentration 10 uM, replicate 2
[9] = 48 h, 1 µM, compound concentration 1 uM, replicate 1
[10] = 48 h, 1 µM, compound concentration 1 uM, replicate 2
[11] = 48 h, 10 µM, compound concentration 10 uM, replicate 1
[12] = 48 h, 10 µM, compound concentration 10 uM, replicate 2

COc1cc(C(=O)N2CC[C@@H](O)[C@@H](N)C2)cc2nc(-c3cc4ccccc4n3CC3CC3)n(C)c12.Cl
Population Apoptotic (%) [1]: 21% | Population Fragmented Nuclei (%) [1]: 25% | Population Healthy Nuclei (%) [1]: 62% | Population Hoechst High Intensity Objects (%) [1]: 2% | Population Membrane Permeable-Phenotype (%) [1]: 0% | Population Mitochondria Different-Phenotype (%) [1]: 4% | Population Mitotic Cells (%) [1]: 78% | Population Normal (%) [1]: 97% | Population Pyknosed Nuclei (%) [1]: 12% | Population Tubulin-Different-Phenotype (%) [1]: 55% | Total Cell Count [1]: 160 | Population Apoptotic (%) [2]: 48% | Population Fragmented Nuclei (%) [2]: 24% | Population Healthy Nuclei (%) [2]: 44% | Population Hoechst High Intensity Objects (%) [2]: 3% | Population Membrane Permeable-Phenotype (%) [2]: 10% | Population Mitochondria Different-Phenotype (%) [2]: 14% | Population Mitotic Cells (%) [2]: 51% | Population Normal (%) [2]: 96% | Population Pyknosed Nuclei (%) [2]: 31% | Population Tubulin-Different-Phenotype (%) [2]: 69% | Total Cell Count [2]: 130 | Population Apoptotic (%) [3]: 60% | Population Fragmented Nuclei (%) [3]: 22% | Population Healthy Nuclei (%) [3]: 57% | Population Hoechst High Intensity Objects (%) [3]: 6% | Population Membrane Permeable-Phenotype (%) [3]: 0% | Population Mitochondria Different-Phenotype (%) [3]: 34% | Population Mitotic Cells (%) [3]: 40% | Population Normal (%) [3]: 93% | Population Pyknosed Nuclei (%) [3]: 19% | Population Tubulin-Different-Phenotype (%) [3]: 97% | Total Cell Count [3]: 271 | Population Apoptotic (%) [4]: 48% | Population Fragmented Nuclei (%) [4]: 30% | Population Healthy Nuclei (%) [4]: 44% | Population Hoechst High Intensity Objects (%) [4]: 10% | Population Membrane Permeable-Phenotype (%) [4]: 2% | Population Mitochondria Different-Phenotype (%) [4]: 25% | Population Mitotic Cells (%) [4]: 51% | Population Normal (%) [4]: 89% | Population Pyknosed Nuclei (%) [4]: 25% | Population Tubulin-Different-Phenotype (%) [4]: 92% | Total Cell Count [4]: 179 | Population Apoptotic (%) [5]: 55% | Population Fragmented Nuclei (%) [5]: 24% | Population Healthy Nuclei (%) [5]: 62% | Population Hoechst High Intensity Objects (%) [5]: 3% | Population Membrane Permeable-Phenotype (%) [5]: 0% | Population Mitochondria Different-Phenotype (%) [5]: 5% | Population Mitotic Cells (%) [5]: 45% | Population Normal (%) [5]: 96% | Population Pyknosed Nuclei (%) [5]: 13% | Population Tubulin-Different-Phenotype (%) [5]: 51% | Total Cell Count [5]: 158 | Population Apoptotic (%) [6]: 60% | Population Fragmented Nuclei (%) [6]: 31% | Population Healthy Nuclei (%) [6]: 36% | Population Hoechst High Intensity Objects (%) [6]: 4% | Population Membrane Permeable-Phenotype (%) [6]: 4% | Population Mitochondria Different-Phenotype (%) [6]: 20% | Population Mitotic Cells (%) [6]: 39% | Population Normal (%) [6]: 95% | Population Pyknosed Nuclei (%) [6]: 31% | Population Tubulin-Different-Phenotype (%) [6]: 79% | Total Cell Count [6]: 125 | Population Apoptotic (%) [7]: 73% | Population Fragmented Nuclei (%) [7]: 15% | Population Healthy Nuclei (%) [7]: 68% | Population Hoechst High Intensity Objects (%) [7]: 7% | Population Membrane Permeable-Phenotype (%) [7]: 0% | Population Mitochondria Different-Phenotype (%) [7]: 55% | Population Mitotic Cells (%) [7]: 26% | Population Normal (%) [7]: 92% | Population Pyknosed Nuclei (%) [7]: 16% | Population Tubulin-Different-Phenotype (%) [7]: 94% | Total Cell Count [7]: 274 | Population Apoptotic (%) [8]: 62% | Population Fragmented Nuclei (%) [8]: 27% | Population Healthy Nuclei (%) [8]: 54% | Population Hoechst High Intensity Objects (%) [8]: 5% | Population Membrane Permeable-Phenotype (%) [8]: 3% | Population Mitochondria Different-Phenotype (%) [8]: 41% | Population Mitotic Cells (%) [8]: 37% | Population Normal (%) [8]: 94% | Population Pyknosed Nuclei (%) [8]: 17% | Population Tubulin-Different-Phenotype (%) [8]: 92% | Total Cell Count [8]: 174 | Population Apoptotic (%) [9]: 80% | Population Fragmented Nuclei (%) [9]: 22% | Population Healthy Nuclei (%) [9]: 67% | Population Hoechst High Intensity Objects (%) [9]: 6% | Population Membrane Permeable-Phenotype (%) [9]: 0% | Population Mitochondria Different-Phenotype (%) [9]: 8% | Population Mitotic Cells (%) [9]: 20% | Population Normal (%) [9]: 93% | Population Pyknosed Nuclei (%) [9]: 10% | Population Tubulin-Different-Phenotype (%) [9]: 44% | Total Cell Count [9]: 161 | Population Apoptotic (%) [10]: 64% | Population Fragmented Nuclei (%) [10]: 38% | Population Healthy Nuclei (%) [10]: 41% | Population Hoechst High Intensity Objects (%) [10]: 1% | Population Membrane Permeable-Phenotype (%) [10]: 3% | Population Mitochondria Different-Phenotype (%) [10]: 16% | Population Mitotic Cells (%) [10]: 35% | Population Normal (%) [10]: 98% | Population Pyknosed Nuclei (%) [10]: 20% | Population Tubulin-Different-Phenotype (%) [10]: 80% | Total Cell Count [10]: 153 | Population Apoptotic (%) [11]: 86% | Population Fragmented Nuclei (%) [11]: 20% | Population Healthy Nuclei (%) [11]: 64% | Population Hoechst High Intensity Objects (%) [11]: 8% | Population Membrane Permeable-Phenotype (%) [11]: 0% | Population Mitochondria Different-Phenotype (%) [11]: 62% | Population Mitotic Cells (%) [11]: 13% | Population Normal (%) [11]: 91% | Population Pyknosed Nuclei (%) [11]: 15% | Population Tubulin-Different-Phenotype (%) [11]: 94% | Total Cell Count [11]: 256 | Population Fragmented Nuclei (%) [12]: 32% | Population Healthy Nuclei (%) [12]: 55% | Population Hoechst High Intensity Objects (%) [12]: 4% | Population Mitochondria Different-Phenotype (%) [12]: 36% | Population Normal (%) [12]: 95% | Population Pyknosed Nuclei (%) [12]: 11% | Total Cell Count [12]: 193
